Measurements: ChEMBL document CHEMBL4049426, “Identification of the Clinical Candidate (R)-(1-(4-Fluorophenyl)-6-((1-methyl-1H-pyrazol-4-yl)sulfonyl)-4,4a,5,6,7,8-hexahydro-1H-pyrazolo[3,4-g]isoquinolin-4a-yl)(4-(trifluoromethyl)pyridin-2-yl)methanone (CORT125134): A Selective Glucocorticoid Receptor (GR) Antagonist” (J Med Chem, 2017)

Tests used:
[1] = Cmax in Sprague-Dawley CD-1 rat plasma at 3 mg/kg, po administered as cassette dose via gavage measured up to 24 hrs by LC/MS analysis; assay type: ADME, organism-based; parameters: dose 3 mg/kg, route oral
How it was run: (§1)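 Three male Sprague Dawley CD-1 rats (220-250g) with jugular vein catheters; three test compounds plus a reference dosed together by oral gavage, 3mg/kg each, in DMSO:0.5% methylcellulose 10:90 (0.6mg/mL per compound), 5mL/kg. Plasma sampled pre-dose and at 0.25, 0.5, 1, 2, 4, 6, 8, 24 h; LC/MS.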

[2] = AUC in Sprague-Dawley CD-1 rat plasma at 3 mg/kg, po administered as cassette dose via gavage measured up to 24 hrs by LC/MS analysis; assay type: ADME, organism-based; parameters: time < 24 hr, dose 3 mg/kg, route oral; how it was run: as §1
Glucocorticoid receptor [3] = molecular target: T1, Glucocorticoid receptor (Homo sapiens, UniProt P04150); assay: Antagonist activity at glucocorticoid receptor in human HepG2 cells assessed as inhibition of dexamethasone-induced tyrosine amino transferase activity preincubated for 30 mins followed by dexamethasone addition measured after 20 hrs; assay type: cell-based
T1 sequence (P04150 whole entry): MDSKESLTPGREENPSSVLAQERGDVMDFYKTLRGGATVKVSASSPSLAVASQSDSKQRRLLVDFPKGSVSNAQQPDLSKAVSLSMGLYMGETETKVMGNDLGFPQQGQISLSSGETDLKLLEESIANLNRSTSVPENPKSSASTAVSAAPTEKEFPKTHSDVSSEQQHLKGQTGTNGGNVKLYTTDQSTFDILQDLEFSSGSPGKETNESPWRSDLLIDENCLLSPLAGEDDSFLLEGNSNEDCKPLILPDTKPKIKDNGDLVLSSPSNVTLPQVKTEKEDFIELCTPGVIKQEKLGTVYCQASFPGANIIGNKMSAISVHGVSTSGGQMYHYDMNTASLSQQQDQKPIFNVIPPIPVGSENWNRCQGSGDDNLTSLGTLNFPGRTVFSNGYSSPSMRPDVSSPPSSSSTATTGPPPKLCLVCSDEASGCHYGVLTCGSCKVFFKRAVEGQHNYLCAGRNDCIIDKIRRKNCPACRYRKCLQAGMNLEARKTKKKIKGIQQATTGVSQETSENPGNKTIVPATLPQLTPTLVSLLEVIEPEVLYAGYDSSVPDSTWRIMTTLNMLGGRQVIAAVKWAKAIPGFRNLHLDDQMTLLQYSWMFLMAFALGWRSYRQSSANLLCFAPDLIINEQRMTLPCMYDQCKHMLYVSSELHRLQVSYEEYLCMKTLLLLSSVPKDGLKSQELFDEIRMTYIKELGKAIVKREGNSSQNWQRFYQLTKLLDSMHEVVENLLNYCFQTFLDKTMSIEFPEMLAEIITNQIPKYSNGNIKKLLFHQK

Glucocorticoid receptor [4] = molecular target: T1, Glucocorticoid receptor; assay: Displacement of fluormone GS Red from human glucocorticoid receptor after 4 hrs by fluorescence polarization assay

Compound	Cmax [1]	AUC at 24 h [2]	Ki (Glucocorticoid receptor [3])	Ki (Glucocorticoid receptor [4])
Cc1cccc(S(=O)(=O)N2CCC3=Cc4c(cnn4-c4ccc(F)cc4)C[C@]3(C(=O)c3ccccn3)C2)c1	31 ng/mL	83 ng·h/mL	–	–
Cc1ccnc(C(=O)[C@]23Cc4cnn(-c5ccc(F)cc5)c4C=C2CCN(S(=O)(=O)c2cc(F)cc(F)c2)C3)c1	–	–	4.3 nM	0.14 nM
Cn1cc(S(=O)(=O)N2CC[C@H]3Cc4c(cnn4-c4ccc(F)cc4)C[C@]3(C(=O)c3cc(C(F)(F)F)ccn3)C2)cn1	–	–	34 nM	–
CCn1nccc1S(=O)(=O)N1CC[C@H]2Cc3c(cnn3-c3ccc(F)cc3)C[C@]2(C(=O)c2cc(C(F)(F)F)ccn2)C1	–	–	68 nM	–
Cn1cc(S(=O)(=O)N2CCC3=Cc4c(cnn4-c4ccc(F)cc4)C[C@]3(C(=O)c3cc(C(F)(F)F)ccn3)C2)nn1	91.5 ng/mL	450 ng·h/mL	9.7 nM	–
Cc1csc(C(=O)[C@]23Cc4cnn(-c5ccc(F)cc5)c4C=C2CCN(S(=O)(=O)c2cccc(C(F)(F)F)c2)C3)n1	–	–	63 nM	0.88 nM
Cc1ccnc(C(=O)[C@]23Cc4cnn(-c5ccc(F)cc5)c4C=C2CCN(S(=O)(=O)c2ccc(C(F)(F)F)c(F)c2)C3)c1	48 ng/mL	173 ng·h/mL	7.5 nM	0.42 nM
CCc1ccnc(C(=O)[C@]23Cc4cnn(-c5ccc(F)cc5)c4C=C2CCN(S(=O)(=O)c2cccc(C#N)c2)C3)c1	–	–	1.7 nM	0.19 nM
Cc1cnc(C(=O)[C@]23Cc4cnn(-c5ccc(F)cc5)c4C=C2CCN(S(=O)(=O)c2ccc(Cl)c(Cl)c2)C3)s1	30 ng/mL	135 ng·h/mL	7.4 nM	0.32 nM
O=C(c1ccccn1)[C@]12Cc3cnn(-c4ccc(F)cc4)c3C=C1CCN(S(=O)(=O)c1ccc(C(F)(F)F)cc1)C2 [DAZUCORILANT]	–	–	12 nM	–
O=C(c1cc(C(F)(F)F)ccn1)[C@]12Cc3cnn(-c4ccc(F)cc4)c3C=C1CCN(S(=O)(=O)c1cn[nH]c1)C2	–	–	7.6 nM	–
O=C(c1ccccn1)[C@]12Cc3cnn(-c4ccc(F)cc4)c3C[C@@H]1CCN(S(=O)(=O)c1cccc(C(F)(F)F)c1)C2	–	–	44 nM	–
Cc1ccnc(C(=O)[C@]23Cc4cnn(-c5ccc(F)cc5)c4C=C2CCN(S(=O)(=O)c2ccc(F)c(F)c2)C3)c1	113 ng/mL	421 ng·h/mL	5.7 nM	0.14 nM
Cn1nncc1S(=O)(=O)N1CCC2=Cc3c(cnn3-c3ccc(F)cc3)C[C@]2(C(=O)c2cc(C(F)(F)F)ccn2)C1	–	–	31 nM	–
Cc1ccnc(C(=O)[C@]23Cc4cnn(-c5ccc(F)cc5)c4C=C2CCN(S(=O)(=O)c2cccc(C#N)c2)C3)c1	70 ng/mL	217 ng·h/mL	4.5 nM	0.15 nM
Cc1cnc(C(=O)[C@]23Cc4cnn(-c5ccc(F)cc5)c4C=C2CCN(S(=O)(=O)c2ccc(F)c(F)c2)C3)s1	30 ng/mL	135 ng·h/mL	7.4 nM	1.3 nM
Cc1cccc(S(=O)(=O)N2CCC3=Cc4c(cnn4-c4ccc(F)cc4)C[C@]3(C(=O)c3cc(C)ccn3)C2)c1	11 ng/mL	44 ng·h/mL	3.3 nM	0.08 nM
O=C(c1nccs1)[C@]12Cc3cnn(-c4ccc(F)cc4)c3C=C1CCN(S(=O)(=O)c1cccc(C(F)(F)F)c1)C2	103 ng/mL	446 ng·h/mL	17 nM	0.48 nM
Cn1ccc(S(=O)(=O)N2CC[C@H]3Cc4c(cnn4-c4ccc(F)cc4)C[C@]3(C(=O)c3cc(C(F)(F)F)ccn3)C2)n1	–	–	24 nM	–

Compound	Cmax [1]	AUC at 24 h [2]	Ki (Glucocorticoid receptor [3])	Ki (Glucocorticoid receptor [4])
Cc1n[nH]c(C)c1S(=O)(=O)N1CCC2=Cc3c(cnn3-c3ccc(F)cc3)C[C@]2(C(=O)c2cc(C(F)(F)F)ccn2)C1	–	–	69 nM	–
O=C(c1ccccn1)[C@]12Cc3cnn(-c4ccc(F)cc4)c3C=C1CCN(S(=O)(=O)c1cc(F)cc(F)c1)C2	72 ng/mL	143 ng·h/mL	9.2 nM	0.12 nM
O=C(c1ccccn1)[C@]12Cc3cnn(-c4ccc(F)cc4)c3C=C1CCN(S(=O)(=O)c1ccc(C(F)(F)F)c(F)c1)C2	125 ng/mL	726 ng·h/mL	–	–
Cn1nncc1S(=O)(=O)N1CC[C@H]2Cc3c(cnn3-c3ccc(F)cc3)C[C@]2(C(=O)c2cc(C(F)(F)F)ccn2)C1	–	–	120 nM	–
CCn1cc(S(=O)(=O)N2CCC3=Cc4c(cnn4-c4ccc(F)cc4)C[C@]3(C(=O)c3cc(C(F)(F)F)ccn3)C2)cn1	126 ng/mL	701 ng·h/mL	4.6 nM	–
Cn1cc(S(=O)(=O)N2CCC3=Cc4c(cnn4-c4ccc(F)cc4)C[C@]3(C(=O)c3ccccn3)C2)cn1	150 ng/mL	780 ng·h/mL	28 nM	–
N#Cc1cccc(S(=O)(=O)N2CCC3=Cc4c(cnn4-c4ccc(F)cc4)C[C@]3(C(=O)c3ccccn3)C2)c1	140 ng/mL	239 ng·h/mL	–	–
Cn1cc(S(=O)(=O)N2CC[C@H]3Cc4c(cnn4-c4ccc(F)cc4)C[C@]3(C(=O)c3cc(C(F)(F)F)ccn3)C2)nn1	–	–	60 nM	–
N#Cc1cccc(S(=O)(=O)N2CCC3=Cc4c(cnn4-c4ccc(F)cc4)C[C@]3(C(=O)c3cc(C(F)(F)F)ccn3)C2)c1	20 ng/mL	49 ng·h/mL	4.8 nM	0.32 nM
O=C(c1nccs1)[C@]12Cc3cnn(-c4ccc(F)cc4)c3C=C1CCN(S(=O)(=O)c1ccc(F)c(F)c1)C2	–	–	37 nM	0.23 nM
Cc1cnc(C(=O)[C@]23Cc4cnn(-c5ccc(F)cc5)c4C=C2CCN(S(=O)(=O)c2cccc(C(F)(F)F)c2)C3)s1	–	–	10 nM	0.29 nM
O=C(c1ccccn1)[C@]12Cc3cnn(-c4ccc(F)cc4)c3C=C1CCN(S(=O)(=O)c1ccc(F)c(F)c1)C2	215 ng/mL	974 ng·h/mL	–	–
Cc1c(S(=O)(=O)N2CCC3=Cc4c(cnn4-c4ccc(F)cc4)C[C@]3(C(=O)c3cc(C(F)(F)F)ccn3)C2)cnn1C	110 ng/mL	283 ng·h/mL	12 nM	–
Cc1ccc(C(=O)[C@]23Cc4cnn(-c5ccc(F)cc5)c4C=C2CCN(S(=O)(=O)c2cccc(C)c2)C3)nc1	–	–	7.5 nM	0.14 nM
Cc1cccc(S(=O)(=O)N2CCC3=Cc4c(cnn4-c4ccc(F)cc4)C[C@]3(C(=O)c3cccc(C)n3)C2)c1	–	–	14 nM	0.2 nM
Cc1ccnc(C(=O)[C@]23Cc4cnn(-c5ccc(F)cc5)c4C=C2CCN(S(=O)(=O)c2cccc(C(F)(F)F)c2)C3)c1	–	–	5.1 nM	0.21 nM
O=C(c1nccs1)[C@]12Cc3cnn(-c4ccc(F)cc4)c3C=C1CCN(S(=O)(=O)c1ccc(Cl)c(Cl)c1)C2	197 ng/mL	1220 ng·h/mL	16 nM	0.59 nM
Cn1ncc(S(=O)(=O)N2CCC3=Cc4c(cnn4-c4ccc(F)cc4)C[C@]3(C(=O)c3cc(C(F)(F)F)ccn3)C2)n1 [NENOCORILANT]	255 ng/mL	860 ng·h/mL	3.1 nM	–
